Measurements as given in ChEMBL document CHEMBL4316593 (Eur J Med Chem, 2019).

Tests used:
[1] = Inhibition of RTK/PI3K/AKT/mTOR signaling in human U87 cells assessed as up regulation of AXL gene expression at cytotoxic IC50 measured after 48 hrs relative to control; type: cell-based; details: U-87MG ATCC
In short: (§1)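 Cells were exposed for 48hrs at 37°C in humidified 5% CO₂ to the compound at its previously determined IC₅₀, with Cisplatin at its IC₅₀ and an untreated negative control alongside. Each condition was run in triplicate. RNA was isolated from all samples by the same protocol. Genes were called differentially expressed by DESeq2 at q-value < 0.05 and fold change > 1.5.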

U-87 MG [2] = assay: Induction of DNA damage in human U87 cells assessed as change in BRIP1 gene expression at cytotoxic IC50 measured after 48 hrs […] relative to control; type: functional, U-87MG ATCC
In short: (§2)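 U87 expression profiling. Cells incubated 48hrs at 37°C, 5% CO₂ with the IC₅₀ concentration, alongside a cisplatin and an untreated control, in triplicate. RNA was isolated by one common protocol and profiled. DEGs were called with DESeq2 (q < 0.05, fold change > 1.5) and expressed as fold change versus untreated.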

[3] = Inhibition of RTK/PI3K/AKT/mTOR signaling in human U87 cells assessed as up regulation of KCMF1 gene expression at cytotoxic IC50 measured after 48 hrs relative to control; type: cell-based; details: U-87MG ATCC; in short: as §1
[4] = Inhibition of RTK/PI3K/AKT/mTOR signaling in human U87 cells assessed as down regulation of HELLS gene expression at cytotoxic IC50 measured after 48 hrs relative to control; type: cell-based; details: U-87MG ATCC
In short: (§3)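 U87 cells grown in MEM with 10% FBS at 37°C, 5% CO2. Cells exposed to IC50 of test compound for 48 hrs, alongside untreated and cisplatin controls, each condition in triplicate. RNA isolated and profiled; differential expression called with DESeq2 (q-value < 0.05, fold change > 1.5), fold change versus untreated.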

[5] = Inhibition of RTK/PI3K/AKT/mTOR signaling in human U87 cells assessed as up regulation of STC2 gene expression at cytotoxic IC50 measured after 48 hrs relative to control; type: cell-based; details: U-87MG ATCC
[6] = Inhibition of RTK/PI3K/AKT/mTOR signaling in human U87 cells assessed as up regulation of WW domain containing transcription regulator 1 gene expression at cytotoxic IC50 measured after 48 hrs relative to control; type: cell-based; details: U-87MG ATCC
U-87 MG [7] = assay: Cell cycle arrest in human U87 cells assessed as change in MCM3 gene expression at cytotoxic IC50 measured after 48 hrs […] relative to control; type: functional, U-87MG ATCC; in short: as §2
[8] = Inhibition of RTK/PI3K/AKT/mTOR signaling in human U87 cells assessed as up regulation of ADP ribosylation factor like GTPase 6 interacting protein 5 gene expression at cytotoxic IC50 measured after 48 hrs relative to control; type: cell-based; details: U-87MG ATCC; in short: as §1
[9] = Inhibition of RTK/PI3K/AKT/mTOR signaling in human U87 cells assessed as up regulation of QSOX2 gene expression at cytotoxic IC50 measured after 48 hrs relative to control; type: cell-based; details: U-87MG ATCC; in short: as §1
U-87 MG [10] = assay: Cell cycle arrest in human U87 cells assessed as change in GADD45B gene expression at cytotoxic IC50 measured after 48 hrs […] relative to control; type: functional, U-87MG ATCC; in short: as §2
LN-229 = assay: Cytotoxicity against human LN229 cells assessed as reduction in cell proliferation measured after 48 hrs by trypan blue dye-based cell counting analysis; details: LN-229, 48 h
U-87 MG [11] = assay: Cell cycle arrest in human U87 cells assessed as change in CDK4 gene expression at cytotoxic IC50 measured after 48 hrs […] relative to control; type: functional, U-87MG ATCC; in short: as §2
U-87 MG [12] = assay: Cell cycle arrest in human U87 cells assessed as change in SFN gene expression at cytotoxic IC50 measured after 48 hrs […] relative to control; type: functional, U-87MG ATCC; in short: as §2
[13] = Inhibition of RTK/PI3K/AKT/mTOR signaling in human U87 cells assessed as up regulation of lemur tyrosine kinase 3 gene expression at cytotoxic IC50 measured after 48 hrs relative to control; type: cell-based; details: U-87MG ATCC
[14] = Inhibition of RTK/PI3K/AKT/mTOR signaling in human U87 cells assessed as down regulation of TAF13 gene expression at cytotoxic IC50 measured after 48 hrs relative to control; type: cell-based; details: U-87MG ATCC; in short: as §1
[15] = Inhibition of RTK/PI3K/AKT/mTOR signaling in human U87 cells assessed as down regulation of KIF1BP gene expression at cytotoxic IC50 measured after 48 hrs relative to control; type: cell-based; details: U-87MG ATCC; in short: as §3
[16] = Inhibition of RTK/PI3K/AKT/mTOR signaling in human U87 cells assessed as down regulation of SIDT2 gene expression at cytotoxic IC50 measured after 48 hrs relative to control; type: cell-based; details: U-87MG ATCC; in short: as §1
U-87 MG [17] = assay: Cell cycle arrest in human U87 cells assessed as change in CDK7 gene expression at cytotoxic IC50 measured after 48 hrs […] relative to control; type: functional, U-87MG ATCC; in short: as §2
U-87 MG [18] = assay: Induction of DNA damage in human U87 cells assessed as change in SFN gene expression at cytotoxic IC50 measured after 48 hrs […] relative to control; type: functional, U-87MG ATCC; in short: as §3
[19] = Inhibition of RTK/PI3K/AKT/mTOR signaling in human U87 cells assessed as up regulation of erythrocyte membrane protein band 4.1 gene expression at cytotoxic IC50 measured after 48 hrs relative to control; type: cell-based
MEF = assay: Cytotoxicity against MEF assessed as cell death at 100 uM measured after 48 hrs by trypan blue dye-based cell counting analysis; details: mouse
[20] = Inhibition of RTK/PI3K/AKT/mTOR signaling in human U87 cells assessed as up regulation of MORC family CW-type zinc finger 2 gene expression at cytotoxic IC50 measured after 48 hrs relative to control; type: cell-based; details: U-87MG ATCC; in short: as §1
[21] = Inhibition of RTK/PI3K/AKT/mTOR signaling in human U87 cells assessed as down regulation of PTGES3 gene expression at cytotoxic IC50 measured after 48 hrs relative to control; type: cell-based; details: U-87MG ATCC; in short: as §1
[22] = Inhibition of RTK/PI3K/AKT/mTOR signaling in human U87 cells assessed as up regulation of AGRN gene expression at cytotoxic IC50 measured after 48 hrs relative to control; type: cell-based; details: U-87MG ATCC; in short: as §1
[23] = Inhibition of RTK/PI3K/AKT/mTOR signaling in human U87 cells assessed as up regulation of retinoic acid receptor alpha gene expression at cytotoxic IC50 measured after 48 hrs relative to control; type: cell-based; details: U-87MG ATCC
U-87 MG [24] = assay: Induction of DNA damage in human U87 cells assessed as change in E2F7 gene expression at cytotoxic IC50 measured after 48 hrs […] relative to control; type: functional, U-87MG ATCC; in short: as §2
U-87 MG [25] = assay: Induction of DNA damage in human U87 cells assessed as change in MDM2 gene expression at cytotoxic IC50 measured after 48 hrs […] relative to control; type: functional, U-87MG ATCC; in short: as §2
[26] = Inhibition of RTK/PI3K/AKT/mTOR signaling in human U87 cells assessed as down regulation of COX17 gene expression at cytotoxic IC50 measured after 48 hrs relative to control; type: cell-based; details: U-87MG ATCC; in short: as §3
U-87 MG [27] = assay: Cell cycle arrest in human U87 cells assessed as change in GADD45A gene expression at cytotoxic IC50 measured after 48 hrs […] relative to control; type: functional, U-87MG ATCC; in short: as §2

## CC(=O)C(=NNc1ccccc1C#N)C(C)=O
[1]
  log2FC: 1.89
U-87 MG [2]
  fold change (FC): 2.317
[3]
  log2FC: 0.499
[4]
  log2FC: -1.06
[5]
  log2FC: 3.02
[6]
  log2FC: 0.981
U-87 MG [7]
  fold change (FC): 1.427
[8]
  log2FC: 0.661
[9]
  log2FC: 0.599
U-87 MG [10]
  fold change (FC): -2.899
LN-229
  IC50: 87 µM
U-87 MG [11]
  fold change (FC): 1.499
U-87 MG [12]
  fold change (FC): 1.949
[13]
  log2FC: 0.868
[14]
  log2FC: -1.05
[15]
  log2FC: -0.96
[16]
  log2FC: -0.671
U-87 MG [17]
  fold change (FC): -1.609
U-87 MG [18]
  fold change (FC): 1.949
[19]
  log2FC: 1.26
MEF
  Activity: < 20%
[20]
  log2FC: 0.946
[21]
  log2FC: -0.422
[22]
  log2FC: 0.578
[23]
  log2FC: 1.04
U-87 MG [24]
  fold change (FC): 2.057
U-87 MG [25]
  fold change (FC): 1.471
[26]
  log2FC: -1.13
U-87 MG [27]
  fold change (FC): -0.9679
